Source: PubChem (several laboratories)
SR-BI DiI-HDL act = activators of SR-BI mediated DiI-HDL uptake, primary screen, ldlA[mSR-BI] CHO cells, DiI fluorescence | 3 h; 100 = double the neutral-control signal | activation, % at 12.5 µM | actives 0.096% (n = 320,000) | AID 504775, 2011;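 active = mean replicate activation of at least 60% and every replicate at or above 60%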
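Material – SR-BI-overexpressing, LDLR-lacking CHO cells · Medium – BSA-supplemented, HEPES-buffered Ham's F12, pH 7.4 · Doses – single concentration · Times – compound with DiI-HDL co-incubation, 3 h at 37 °C · Measured by – bottom-read fluorescence, 550/595 nm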
SMARCA2 act = SMARCA2 (BRM) function activators, primary screen, cell-based, luminescence, high throughput. actives 1% (n = 370,000). AID 652017, 2013. MG213 cells, MMTV-luciferase reporter, dexamethasone, overnight. activation, % at 9.1 µM; in the data active = activation above about 7.8%
Hep lipid drop = inhibitors of hepatocyte lipid droplet formation, primary screen, imaging, high-throughput imaging, BODIPY stain; actives 0.4% (n = 240,000); AML12 mouse hepatocytes, oleate lipid droplets; AID 1656, 2009; inhibition, % at 6.5 µM;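 active = lipid droplet intensity inhibited by at least 50%, with more than 500 cells counted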
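Assay system: AML12 mouse liver cells | Compound dosing: One dose, 6.5 µM compound | Read-out basis: Droplet intensity reduction, % inhibition | Measured by: Fluorescence imaging, 20x objective, two fields per well | Schedule: Overnight treatment with compound plus oleate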
CR mimetic SO = reduction of superoxide in aged yeast, primary screen, HTS; S. cerevisiae aged cells, superoxide DHE fluorescence; active compounds read low; superoxide response (% of plate mean), % at 10 µM; actives 0.18% (n = 330,000);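 active = superoxide response under a set limit, about three screen SD below normal, cut at about 65% in these data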;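 also: yeast aged for seven days with compound at 30 °C before DHE staining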
AHR act = AHR activators, primary screen, cell-based, luminescence, luciferase reporter, human | Aryl hydrocarbon receptor (Homo sapiens), P35869 | AHR-responsive luciferase reporter cells | AID 2796, 2010 | activation, % at 5 µM | actives 2.5% (n = 320,000); in the data active = activation above about 47%
SR-BI DiI inh = inhibitors of SR-BI mediated HDL lipid uptake, primary screen, ldlA[mSR-BI] cells, fluorescence, single point; AID 488896, 2010; actives 0.96% (n = 320,000); ldlA[mSR-BI] CHO cells, DiI-HDL uptake fluorescence, 3 h; Scavenger receptor class B member 1 (Mus musculus), Q61009; inhibition, % at 12.5 µM;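 active = mean replicate inhibition of at least 70% and a set share of replicates each scoring 70 or more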
SMARCA2 conf = SMARCA2 (BRM) function activators, confirmation, cell-based, luminescence, triplicate. activation, % at 9.1 µM. shares compounds with SMARCA2 act. AID 652260, 2013. actives 30% (n = 3,500). MG213 cells, MMTV-luciferase with dexamethasone, overnight; MG213 cells expressing E1A, Rb sequestered; DMSO wells 0%, reference activator 100%;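 active = activation above its plate's cutoff, the mean activation of tested wells plus 3 SD, cut at about 7.9% in these data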
GAL4-VP16 Luc = GAL4-VP16 luciferase reporter activation, counter-screen for SMARCA2 (BRM) activator project, cell-based, pG5luc, luminescence, high throughput | activation, % at 9.1 µM | actives 41% (n = 3,500) | shares compounds with SMARCA2 act | HEK293 GAL4-VP16 pG5luc reporter; scaled: DMSO wells 0%, SAHA wells 100%;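 active = activation above the solvent-only control well mean plus 3 SD, averaged across control plates, cut at about 5.2% in these data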
Hits are given with their value; 0 = inactive; - = not tested or not shown; ! = not confirmed by another sample. This is a sample that favours compounds with a hit; in the whole collection about 4.3% have one here.

SMILES	SR-BI DiI-HDL act	SMARCA2 act	Hep lipid drop	CR mimetic SO	AHR act	SR-BI DiI inh	SMARCA2 conf	GAL4-VP16 Luc
C=CCOC(=O)c1sc(NC(=O)c2ccco2)nc1C	0	8.0	-	0	0	0	18	6.7
Cc1ccc(Nc2nc3ccccc3[nH]2)nc1	0	8.7	0	0	0	0	0	19
COc1cccc(-c2nnc(SCc3cccnc3)o2)c1	0	10	-	0	0	0	0	6.6
COCCCNC(=O)C[C@H]1C[C@@]2(C(=O)OC)C(=C[C@H](C3CCCC3)O[C@@H]2C)N(Cc2ccccc2)C1=O	-	0	-	-	-	-	-	-
COc1ccc(OC)c(CCNC(=O)Cc2ccc(NC3=NC4CS(=O)(=O)CC4S3)cc2)c1 (stereo unspecified)	0	0	0	0	0	0	-	-
CCCCCCCCN1C(=O)[C@@H](CC(=O)N2CCCC2)C[C@@]2(C(=O)OC)C1=C[C@H](C(C)C)O[C@@H]2C1CC1	-	0	-	-	-	-	-	-
CCOC(=O)c1cnn(-c2cc(Oc3ccccc3)ncn2)c1N	0	0	-	0	0	0	-	-
CN(Cc1ccc2c(c1)OCO2)C(=O)c1cc(-c2ccccc2)c(N2CCOCC2)s1	0	0	-	0	0	0	-	-
COc1cccc(-c2nc(N3CCCCC3C)c3ccccc3n2)c1O (stereo unspecified)	0	0	-	0	0	0	-	-
CCc1ccc(C(=O)Nc2cccc(-c3nn[nH]n3)c2)s1	0	9.2	0	0	0	0	0	0
COc1ccc(C(=O)OCC(=O)c2ccc3c(c2)NC(=O)CO3)cc1OC	0	8.6	-	0	0	0	0	0
Cc1cc(C(=O)NN=Cc2cccc(O)c2)n[nH]1	-	0	-	-	-	-	-	-
COC(=O)[C@]12C[C@H](CC(=O)NCC34CC5CC(CC(C5)C3)C4)C(=O)N(Cc3ccc4c(c3)OCO4)C1=C[C@H](C(C)(C)C)O[C@@H]2C	-	0	-	-	-	-	-	-
O=Nc1c2nc3ccccc3n(O)c-2c2ccccc12	0	8.0	-	0	101	0	29	5.5
COc1ccc(OC)c2sc(N(CCCN(C)C)C(=O)CCS(=O)(=O)c3ccccc3)nc12	0	9.9	-	0	0	0	0	0
Cn1cc(S(=O)(=O)Cc2ccc(F)cc2)c2ccccc21	0	8.2	0	0	0	0	0	0
O=S(=O)(CC1NCc2ccccc21)NCCc1ccccc1 (stereo unspecified)	-	0	-	-	-	-	-	-
N#C/C(=C\Nc1ccc2cn[nH]c2c1)c1nc(-c2ccccc2)cs1	0	0	0	-	-	0	-	-
CC(=O)c1c(C)[nH]c(C(=O)OCC(=O)Nc2cccc(S(=O)(=O)N3CCCC3)c2)c1C	0	0	0	0	0	0	-	-
Cc1ccc2nc(N3C(=O)CNC3=S)sc2c1	0	15	0	0	0	0	0	16
CCN(CC)CCCNC(=O)CSc1nnc(-c2ccncc2)n1-c1ccc(OC)cc1	-	0	-	-	-	-	-	-
Cc1ccsc1/C=C/c1ccc2ccccc2n1	0	0	-	0	0	0	-	-
CCOC(=O)c1sc(NC(=O)c2cc3ccccc3o2)nc1C	0	0	0	0	0	0	-	-
O=C1c2ccccc2-c2c1c1ccccc1c(=O)n2CCO	0	16	-	-	-	0	14	7.7
CSc1ccc(/C=C/c2ccc3cccc(O)c3n2)cc1	0	0	0	0	0	0	-	-
SMILES	SR-BI DiI-HDL act	SMARCA2 act	Hep lipid drop	CR mimetic SO	AHR act	SR-BI DiI inh	SMARCA2 conf	GAL4-VP16 Luc
CC(=O)Nc1nnc(COc2ccccc2)s1	0	8.4	0	0	0	0	0	0
COc1cc(NC(=O)c2ccc(Cl)cc2)c(OC)cc1NC(=O)CN1CCCCC1	0	0	0	0	0	0	-	-
CNC(=O)c1ncoc1-c1ccc(Cl)cc1	0	8.1	0	0	0	0	0	0
Cc1ccc2c(c1)N(CCCC(=O)NCc1c(F)cccc1F)C(=O)CO2	-	0	-	-	-	-	-	-
CN1C(=O)C(C)(C)c2cc(S(=O)(=O)N3CCCC(C(=O)NCc4ccccc4Cl)C3)ccc21 (stereo unspecified)	0	10.3	0	0	0	0	0	0
O=C1C(Sc2ccccc2)=C[C@@]2(O)CC[C@@H](O)[C@]1(Sc1ccccc1)[C@H]2O	-	12	-	-	-	-	10	0
CC(C)c1ccc(C(=O)NN2C(=O)C3CCCCC3C2=O)cc1 (stereo unspecified)	0	13	0	0	0	0	9.3	8.5
Fc1ccc(NC(=S)Nc2cccnc2)cc1Cl	0	0	0	0	0	0	-	-
CCNC(=O)/C(C#N)=C/c1c(N2CCN(c3ccc(OC)cc3)CC2)nc2c(C)cccn2c1=O	0	0	0	0	0	0	-	-
CC(SCc1cc(=O)n2c([nH]c3ccccc32)c1C#N)C(=O)O (stereo unspecified)	0	10.9	0	0	0	0	0	0
COc1ccc(Nc2cc(C(=O)NCCCN3CCOCC3)c3ccccc3n2)cc1OC	0	9.8	0	0	0	0	0	0
COc1cccc(C(=O)NCCSc2ccc(F)cc2)c1	0	16	-	0	0	0	12	10.0
CC(C)CNC(=O)C1c2ccccc2Oc2ccccc21	0	14	0	0	0	0	0	0
N#C/C(=C\c1ccc[nH]1)C(=O)Nc1ccccc1[N+](=O)[O-]	0	11	0	0	0	0	14	6.1
C=CCn1c(SCC(=O)NCc2ccco2)nnc1-c1ccc2ccccc2n1	0	8.3	0	0	0	0	0	0
CCc1ccc(CNC(=O)c2nn(C)c3c2CS(=O)(=O)c2ccccc2-3)cc1	0	0	0	0	0	0	-	-
Cc1nn(-c2ccccc2)c(Cl)c1C(=O)OCC(=O)NCCc1ccccc1	0	0	0	0	-	0	-	-
Cc1cc(/C=N/NC(=O)COc2cccc3cccnc23)c(C)n1-c1ccc(O)cc1	0	0	0	0	0	0	-	-
c1ccc(Nc2nc(-c3ccccc3)nc3ccccc23)cc1	0	0	0	0	0	0	-	-
COC(=O)c1cc(S(=O)(=O)N2CCCC2=O)c(Cl)cc1Cl	0	8.0	0	0	0	0	0	0
COc1ccc(N2C(=S)N(C(=O)c3ccccc3)C(=Nc3ccccc3)C2=Nc2ccccc2)cc1	0	11.2	-	0	0	0	0	0
